A short description of series [1]: Selectivity index, ratio of IC50 for MRC5 cells to IC50 for chloroquine-sensitive NF54 isolated Plasmodium falciparum 3D7. The note with it: human; read-out: Ratio IC50. The class given is toxicity, cell-based.
A further series has as its system MRC5. As to the kind of experiment: Cytotoxicity against human MRC5 cells assessed as cell growth inhibition after 48 hrs by alamar blue assay. The format is cell-based. Conditions: MRC5, 48 h. In outline: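 Human MRC-5 fibroblasts kept in DMEM with 10% FBS, 2 mM glutamine, streptomycin and penicillin at 37 °C, 5% CO2. Seeded at 2.5 × 10⁴ cells/well, 24 h, then DMSO-dissolved compounds diluted in medium were added; control wells held 0.1% DMSO final. Exposure 48 h; Alamar Blue added for the last 3 h; fluorescence read at 530–560 nm excitation.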
For orientation: Alamar Blue is a resazurin reagent that responds to reducing activity.

The next series relates to Plasmodium falciparum. Put plainly: Antimalarial activity against chloroquine-sensitive NF54 isolated Plasmodium falciparum 3D7 infected in erythrocytes assessed as inhibition of parasitic growth after 48 hrs by optical microscopy. The format is functional, organism-based. Conditions: 3D7, 48 h. In outline: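 P. falciparum 3D7 in erythrocytes at 1% initial parasitemia, 2% hematocrit. Samples dissolved in DMSO at 10 mg/mL stock, diluted in complete medium to seven test concentrations. Each dilution tested in triplicate; 48 h at 37 °C. Growth inhibition read by optical microscopy of well contents.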

The values below come from ChEMBL document CHEMBL3758142, “Synthesis and antimalarial activity of quinones and structurally-related oxirane derivatives” (Eur J Med Chem, 2016).

For the compound `COC1=CC(=O)c2ccccc2C12CO2` (stereo not given), the selectivity ratio in series [1] was below 2.3. Further, the IC50 (as a rule, the concentration that inhibits the measured activity by half) is 116 µM with MRC5 and above 50 µM with Plasmodium falciparum.
Take `C=CCOC1=CC(=O)c2ccccc2C1=O`: the selectivity ratio in series [1] amounted to 12. Further, the IC50 in the series with MRC5 stood at 64.8 µM; in the series on Plasmodium falciparum, 5.18 µM.
Take `C=CCOC1=CC(=O)c2ccccc2C12CO2` (stereo not given): the selectivity ratio in series [1] is below 0.53. The figures for the IC50 in the series on MRC5 and in the series with Plasmodium falciparum were 26.4 µM and above 50 µM, respectively.
Regarding `O=C1C(Cl)=C(Cl)C2(CO2)c2ccccc21` (stereo not given), the selectivity ratio in series [1] is 15. Besides, the IC50 in the series with MRC5 came out at 92.5 µM; with Plasmodium falciparum, 6.22 µM.
On the same counts, the results for `CC1(C)CCC2=C(O1)C1(CO1)c1ccccc1C2=O` (stereo not given) are above 27, above 100 µM and 3.71 µM.
As for `O=C1C(Cl)=C(Cl)C2(CO2)C(Cl)=C1Cl`, the selectivity ratio in series [1] came to 93. For the same compound, the IC50 was found to be 368 µM in the series on MRC5 and 3.95 µM in the series on Plasmodium falciparum.
Regarding `NC1=CC(=O)c2ccccc2C12CO2` (stereo not given), the IC50 with MRC5 was above 100 µM; in the series on Plasmodium falciparum, above 50 µM.
The matching figures for `N#CC1=C(C#N)C(=O)C(Cl)=C(Cl)C1=O`: above 100 µM and above 50 µM.
As for `O=C1C=C(Nc2ccccc2)C2(CO2)c2ccccc21` (stereo not given), the selectivity ratio in series [1] is below 2.7. The values for the IC50 in the series on MRC5 and in the series on Plasmodium falciparum were 135 µM and above 50 µM, respectively.
On to `COc1c(Cl)c(Cl)c(OC)c(C#N)c1C#N`, for which the figures for the IC50 with MRC5 and in the series with Plasmodium falciparum were above 100 µM and above 50 µM, respectively.
Regarding `NC1=CC(=O)c2ccccc2C1=O`, the selectivity ratio in series [1] is 63. For the same compound, the concentration for half-maximal inhibition (IC50) in the series on MRC5 worked out at 322 µM; in the series with Plasmodium falciparum, 5.14 µM.
Consider `CC1(C)CC2=C(O1)C1(CO1)c1ccccc1C2=O` (stereo not given), for which the selectivity ratio in series [1] was below 1.1. Also, the IC50 is 55.7 µM in the series with MRC5 and above 50 µM with Plasmodium falciparum.
As to `CC1(C)CC2=C(O1)C(=O)c1ccccc1C2=O`, in series [1], the selectivity ratio was below 1.1. The IC50 was 56.1 µM in the series on MRC5 and above 50 µM in the series with Plasmodium falciparum.
`O=C1C=C(Nc2ccccc2)C(=O)c2ccccc21`: the selectivity ratio in series [1] was above 15. The concentration for half-maximal inhibition (IC50) is above 100 µM in the series on MRC5 and 6.3 µM with Plasmodium falciparum.
The matching figures for `COC1=CC(=O)c2ccccc2C1=O` [2-Methoxy-1,4-naphthoquinone]: below 0.1, 5.2 µM and above 50 µM.
For the compound `CC1(C)CCC2=C(O1)C(=O)c1ccccc1C2=O` [ALPHA-LAPACHONE], the IC50 in the series on MRC5 is above 100 µM; with Plasmodium falciparum, above 50 µM.
Consider `O=C1C(Cl)=C(Cl)C(=O)C(Cl)=C1Cl` [CHLORANIL], for which the selectivity ratio in series [1] is above 4.4. The IC50 is above 100 µM in the series on MRC5 and 22.4 µM in the series with Plasmodium falciparum.
In the case of `O=C1C(Cl)=C(Cl)C(=O)c2ccccc21` [Dichlon], the selectivity ratio in series [1] stood at 7.2. The IC50 in the series with MRC5 worked out at 98.2 µM; with Plasmodium falciparum it was 13.9 µM.
